We go through one compound from BindingDB's records for doi:10.1021/jm049389h (Johns Hopkins University, 2005).

For this assay, the target named is Fatty acid synthase (Homo sapiens, UniProt P49327). Put plainly: Inhibitory concentration against purified human fatty acid synthase activity in ZR-75-1 breast cancer cells. The method, boiled down:
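FAS purified from ZR-75-1 human breast cancer cells (2 µg per well). Overall reaction read at 37 °C as malonyl-CoA-dependent NADPH oxidation at 340 nm, every 10 s for 5 min. Average of duplicate runs; neg means IC50 > 50 µg/mL.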

The IC50 is the concentration at which inhibition is half-maximal.

Chain of Fatty acid synthase (P49327 whole entry): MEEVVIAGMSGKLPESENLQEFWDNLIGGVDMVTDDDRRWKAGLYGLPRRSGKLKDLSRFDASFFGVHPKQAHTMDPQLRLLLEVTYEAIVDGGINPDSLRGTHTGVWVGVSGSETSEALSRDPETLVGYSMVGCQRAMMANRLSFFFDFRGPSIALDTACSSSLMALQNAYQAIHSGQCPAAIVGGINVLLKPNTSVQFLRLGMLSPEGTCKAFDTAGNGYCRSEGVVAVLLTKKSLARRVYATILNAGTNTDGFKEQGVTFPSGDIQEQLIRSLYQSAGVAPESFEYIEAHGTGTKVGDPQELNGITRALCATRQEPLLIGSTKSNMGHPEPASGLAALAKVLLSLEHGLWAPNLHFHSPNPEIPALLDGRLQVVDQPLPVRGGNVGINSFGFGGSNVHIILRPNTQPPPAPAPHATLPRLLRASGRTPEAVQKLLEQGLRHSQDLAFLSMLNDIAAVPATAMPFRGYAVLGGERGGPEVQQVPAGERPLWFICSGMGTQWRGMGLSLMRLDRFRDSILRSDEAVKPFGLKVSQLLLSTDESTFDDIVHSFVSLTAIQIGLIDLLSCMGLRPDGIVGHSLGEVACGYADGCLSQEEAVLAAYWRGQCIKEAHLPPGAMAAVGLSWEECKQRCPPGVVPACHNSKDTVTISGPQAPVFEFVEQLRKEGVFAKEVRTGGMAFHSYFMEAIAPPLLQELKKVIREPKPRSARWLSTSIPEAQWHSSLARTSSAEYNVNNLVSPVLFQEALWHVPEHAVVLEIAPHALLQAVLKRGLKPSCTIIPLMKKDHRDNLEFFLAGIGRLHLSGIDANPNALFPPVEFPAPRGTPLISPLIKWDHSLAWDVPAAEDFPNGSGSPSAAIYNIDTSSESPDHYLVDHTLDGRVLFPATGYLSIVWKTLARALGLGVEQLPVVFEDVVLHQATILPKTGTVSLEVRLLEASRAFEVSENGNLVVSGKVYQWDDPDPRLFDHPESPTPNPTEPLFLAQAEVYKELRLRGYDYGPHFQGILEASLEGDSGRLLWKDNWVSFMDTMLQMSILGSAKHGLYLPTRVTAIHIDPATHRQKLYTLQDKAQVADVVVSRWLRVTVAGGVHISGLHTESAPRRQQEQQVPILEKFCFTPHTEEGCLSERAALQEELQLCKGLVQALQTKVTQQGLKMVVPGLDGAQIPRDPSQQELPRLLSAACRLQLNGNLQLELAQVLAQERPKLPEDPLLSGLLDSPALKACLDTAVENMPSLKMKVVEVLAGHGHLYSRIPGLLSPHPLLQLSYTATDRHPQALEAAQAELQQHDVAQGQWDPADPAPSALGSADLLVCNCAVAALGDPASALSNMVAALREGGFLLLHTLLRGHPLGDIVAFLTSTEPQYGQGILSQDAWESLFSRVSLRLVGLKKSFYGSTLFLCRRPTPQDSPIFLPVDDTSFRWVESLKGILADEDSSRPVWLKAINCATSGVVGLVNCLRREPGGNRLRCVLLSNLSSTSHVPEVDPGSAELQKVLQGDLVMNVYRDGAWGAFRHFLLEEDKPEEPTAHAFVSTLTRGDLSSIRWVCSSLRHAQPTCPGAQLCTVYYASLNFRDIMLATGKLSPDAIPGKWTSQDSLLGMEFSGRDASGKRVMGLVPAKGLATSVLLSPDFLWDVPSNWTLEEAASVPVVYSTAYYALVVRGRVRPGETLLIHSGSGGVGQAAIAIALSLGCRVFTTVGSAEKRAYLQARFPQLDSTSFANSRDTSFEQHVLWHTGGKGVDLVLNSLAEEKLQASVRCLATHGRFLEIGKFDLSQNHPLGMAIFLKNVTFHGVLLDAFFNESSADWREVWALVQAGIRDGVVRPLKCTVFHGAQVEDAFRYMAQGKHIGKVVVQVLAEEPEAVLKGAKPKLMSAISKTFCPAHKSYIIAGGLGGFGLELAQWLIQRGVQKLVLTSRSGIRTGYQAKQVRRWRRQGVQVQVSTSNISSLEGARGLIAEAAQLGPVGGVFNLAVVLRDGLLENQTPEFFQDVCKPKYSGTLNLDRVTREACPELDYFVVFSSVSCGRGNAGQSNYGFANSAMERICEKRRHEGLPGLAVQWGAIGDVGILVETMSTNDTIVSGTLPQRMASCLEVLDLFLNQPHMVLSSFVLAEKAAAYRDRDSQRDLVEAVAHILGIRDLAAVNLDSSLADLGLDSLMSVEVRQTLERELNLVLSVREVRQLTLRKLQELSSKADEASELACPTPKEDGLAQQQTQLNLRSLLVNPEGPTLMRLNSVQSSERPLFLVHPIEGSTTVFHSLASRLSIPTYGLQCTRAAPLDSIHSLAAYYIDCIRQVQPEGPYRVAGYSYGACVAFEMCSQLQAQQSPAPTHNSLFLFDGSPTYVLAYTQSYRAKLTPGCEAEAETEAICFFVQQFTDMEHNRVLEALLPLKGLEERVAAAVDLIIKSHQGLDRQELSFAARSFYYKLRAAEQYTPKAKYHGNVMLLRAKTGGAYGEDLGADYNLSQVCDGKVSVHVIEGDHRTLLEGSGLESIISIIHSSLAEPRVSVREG

Consider `C=C/C(C)=C/[C@@]1(C)SC(=O)C(C)C1=O` (stereo partly drawn) [(R)-(+)-Thiolactomycin], for which the IC50 came out at 99.8 µM.
